From ChEMBL document CHEMBL2046313, “Discovery and evaluation of a non-Zn chelating, selective matrix metalloproteinase 13 (MMP-13) inhibitor for potential intra-articular treatment of osteoarthritis” (J Med Chem, 2012)

Experiments:
[1] = biological target: T1, Matrilysin (Homo sapiens, UniProt P09237); test: Inhibition of human recombinant MMP7 using MCA-Pro-Leu-Gly-Leu-Dpa-Ala-Arg-NH2.AcOH as substrate preincubated for 10 mins measured by fluorescence analysis
T1 sequence (P09237 whole entry): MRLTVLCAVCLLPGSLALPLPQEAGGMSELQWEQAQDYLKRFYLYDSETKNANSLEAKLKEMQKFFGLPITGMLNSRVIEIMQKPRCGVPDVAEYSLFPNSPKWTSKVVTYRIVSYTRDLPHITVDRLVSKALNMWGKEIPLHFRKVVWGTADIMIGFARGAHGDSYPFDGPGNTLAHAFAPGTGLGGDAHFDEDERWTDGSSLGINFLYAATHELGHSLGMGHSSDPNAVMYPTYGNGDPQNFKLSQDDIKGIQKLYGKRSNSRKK
How it was run: (§1)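 Catalytic domains of recombinant human MMPs were assayed with fluorogenic OmniMMP substrate in 50 mM Tris-HCl pH 7.5, 150 mM NaCl, 5 mM CaCl₂, 0.05% Brij-35. Enzyme was 1–10 nM and substrate 4–10 μM, optimized per assay. Enzyme was preincubated 10 min with varying inhibitor concentrations, and IC50 was calculated from runs done at least in duplicate.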

[2] = species: Rattus norvegicus; test: Chondroprotective activity in Sprague-Dawley rat cartilage assessed as inhibition of MMP13-mediated C1,C2 release at 0.5 mg/joint, ia measured on day 21 by ELISA; assay type: functional
How it was run: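 Male Sprague-Dawley rats (175−200 g, three per group) received one IA injection of 50 μL PBS holding 10 mg/mL suspension (sonicated, vortexed) into right knee. They were killed at 1, 7, 14 or 21 days, and tibial cartilage was collected. Cartilage was then challenged with 10 μg/mL APMA-activated human MMP-13 for 24 h at 37 °C in Tris pH 7.5. The reaction was stopped with 10 mM EDTA, and released C1,2C was measured by ELISA. Vehicle cartilage incubated with or without MMP-13 defined 100% and 0%.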

[3] = Drug uptake in Sprague-Dawley rat cartilage at 0.5 mg/joint measured after 21 days; assay type: ADME, tissue-based, Cartilage tissue; details: read-out: Drug uptake
[4] = Metabolic stability in rat microsomes assessed as unmetabolized compound after 60 mins; assay type: ADME, Microsome; details: read-out: Stability
[5] = biological target: T2, Interstitial collagenase (Homo sapiens, UniProt P03956); test: Inhibition of human recombinant MMP1 using MCA-Pro-Leu-Gly-Leu-Dpa-Ala-Arg-NH2.AcOH as substrate preincubated for 10 mins measured by fluorescence analysis; how it was run: as §1
T2 sequence (P03956 whole entry): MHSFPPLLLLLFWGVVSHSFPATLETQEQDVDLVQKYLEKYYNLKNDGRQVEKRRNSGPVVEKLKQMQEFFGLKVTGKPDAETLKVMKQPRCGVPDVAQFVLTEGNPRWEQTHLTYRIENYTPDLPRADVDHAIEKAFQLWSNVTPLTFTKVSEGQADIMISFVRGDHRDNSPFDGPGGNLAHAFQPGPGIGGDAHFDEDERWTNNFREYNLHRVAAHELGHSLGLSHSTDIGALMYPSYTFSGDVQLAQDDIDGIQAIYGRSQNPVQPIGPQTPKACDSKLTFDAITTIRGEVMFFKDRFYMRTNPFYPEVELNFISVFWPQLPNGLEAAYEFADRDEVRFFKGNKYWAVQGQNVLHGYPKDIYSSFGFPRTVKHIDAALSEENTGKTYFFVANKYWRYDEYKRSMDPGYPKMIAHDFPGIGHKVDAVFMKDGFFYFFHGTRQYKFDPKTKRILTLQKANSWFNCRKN

[6] = system: Rattus norvegicus; test: Toxicity in Sprague-Dawley rat assessed as joint irritation at 0.5 mg/kg, ia measured after 3 weeks; assay type: organism-based; parameters: dose 0.5 mg/kg; details: in vivo, other, 504 h
[7] = system: Plasma; test: Drug uptake in Sprague-Dawley rat plasma at 0.5 mg/kg, ia measured after 8 weeks; assay type: ADME, organism-based; parameters: dose 0.5 mg/kg; details: in vivo, other, 1344 h, BLD = below limit of detection
[8] = biological target: Matrix metalloproteinase-9 (Homo sapiens, UniProt P14780); test: Inhibition of human recombinant MMP9 using MCA-Pro-Leu-Gly-Leu-Dpa-Ala-Arg-NH2.AcOH as substrate preincubated for 10 mins measured by fluorescence analysis; how it was run: as §1
Matrix metalloproteinase-9, sequence (P14780 whole entry): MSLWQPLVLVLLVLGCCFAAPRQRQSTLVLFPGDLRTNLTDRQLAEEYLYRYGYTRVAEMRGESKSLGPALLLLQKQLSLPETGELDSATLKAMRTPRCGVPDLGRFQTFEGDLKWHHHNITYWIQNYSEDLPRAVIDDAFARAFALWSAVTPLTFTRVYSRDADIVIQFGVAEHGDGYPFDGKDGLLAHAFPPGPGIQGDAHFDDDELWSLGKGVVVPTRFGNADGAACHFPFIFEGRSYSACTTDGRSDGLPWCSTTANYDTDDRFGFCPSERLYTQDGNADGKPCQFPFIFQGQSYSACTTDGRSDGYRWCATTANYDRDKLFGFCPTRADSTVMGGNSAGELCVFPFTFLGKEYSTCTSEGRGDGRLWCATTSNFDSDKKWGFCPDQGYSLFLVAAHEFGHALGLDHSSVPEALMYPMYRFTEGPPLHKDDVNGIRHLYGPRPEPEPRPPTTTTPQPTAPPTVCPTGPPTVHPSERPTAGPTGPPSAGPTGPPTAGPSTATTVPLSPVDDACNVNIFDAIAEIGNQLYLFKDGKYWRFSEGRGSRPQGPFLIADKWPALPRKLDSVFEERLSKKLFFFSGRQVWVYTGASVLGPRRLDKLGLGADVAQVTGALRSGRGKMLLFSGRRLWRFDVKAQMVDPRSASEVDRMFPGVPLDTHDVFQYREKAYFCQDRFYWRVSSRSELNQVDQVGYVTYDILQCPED

[9] = biological target: T3, A disintegrin and metalloproteinase with thrombospondin motifs 4 (Homo sapiens, UniProt O75173); test: Inhibition of human recombinant aggrecanase 1 using aggrecan-IGD as substrate measured after 15 mins by ELISA
T3 sequence (O75173 whole entry): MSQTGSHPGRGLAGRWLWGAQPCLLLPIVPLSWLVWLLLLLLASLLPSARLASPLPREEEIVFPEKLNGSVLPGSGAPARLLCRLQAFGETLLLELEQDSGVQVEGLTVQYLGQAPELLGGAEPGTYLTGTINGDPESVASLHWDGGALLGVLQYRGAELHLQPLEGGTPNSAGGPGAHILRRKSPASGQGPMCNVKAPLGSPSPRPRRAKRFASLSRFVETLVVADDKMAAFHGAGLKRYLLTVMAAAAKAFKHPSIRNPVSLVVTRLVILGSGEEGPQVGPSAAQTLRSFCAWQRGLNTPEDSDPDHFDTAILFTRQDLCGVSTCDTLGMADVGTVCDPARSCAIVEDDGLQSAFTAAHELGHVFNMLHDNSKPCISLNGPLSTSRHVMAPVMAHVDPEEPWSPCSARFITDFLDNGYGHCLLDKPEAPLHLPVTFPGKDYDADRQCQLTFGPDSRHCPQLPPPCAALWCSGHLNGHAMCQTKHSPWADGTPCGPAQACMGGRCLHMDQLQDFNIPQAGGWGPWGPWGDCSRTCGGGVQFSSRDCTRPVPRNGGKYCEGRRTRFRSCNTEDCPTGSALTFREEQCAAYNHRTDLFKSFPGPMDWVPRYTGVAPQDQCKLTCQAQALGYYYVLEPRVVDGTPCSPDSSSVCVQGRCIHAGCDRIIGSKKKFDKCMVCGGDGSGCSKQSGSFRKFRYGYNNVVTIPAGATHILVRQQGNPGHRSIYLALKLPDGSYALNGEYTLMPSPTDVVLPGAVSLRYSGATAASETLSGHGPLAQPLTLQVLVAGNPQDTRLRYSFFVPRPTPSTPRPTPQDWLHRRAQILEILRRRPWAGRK
How it was run: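 Aggrecanase-1 was run in 50 mM Tris-HCl pH 7.5, 150 mM NaCl, 5 mM CaCl₂, 0.05% Brij-35, with 100 nM recombinant human aggrecan interglobular domain as substrate, for 15 min at 37 °C. The reaction was stopped with EDTA, and ARGSVIL neoepitopes were quantified by ELISA.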

[10] = system: Rattus norvegicus; test: Toxicity in Sprague-Dawley rat assessed as adverse effects at 0.5 mg/kg, ia measured after 3 weeks; assay type: organism-based; parameters: dose 0.5 mg/kg; details: in vivo, other, 504 h
[11] = biological target: 72 kDa type IV collagenase (Homo sapiens, UniProt P08253); test: Inhibition of human recombinant MMP2 using MCA-Pro-Leu-Gly-Leu-Dpa-Ala-Arg-NH2.AcOH as substrate preincubated for 10 mins measured by fluorescence analysis; how it was run: as §1
72 kDa type IV collagenase, sequence (P08253 whole entry): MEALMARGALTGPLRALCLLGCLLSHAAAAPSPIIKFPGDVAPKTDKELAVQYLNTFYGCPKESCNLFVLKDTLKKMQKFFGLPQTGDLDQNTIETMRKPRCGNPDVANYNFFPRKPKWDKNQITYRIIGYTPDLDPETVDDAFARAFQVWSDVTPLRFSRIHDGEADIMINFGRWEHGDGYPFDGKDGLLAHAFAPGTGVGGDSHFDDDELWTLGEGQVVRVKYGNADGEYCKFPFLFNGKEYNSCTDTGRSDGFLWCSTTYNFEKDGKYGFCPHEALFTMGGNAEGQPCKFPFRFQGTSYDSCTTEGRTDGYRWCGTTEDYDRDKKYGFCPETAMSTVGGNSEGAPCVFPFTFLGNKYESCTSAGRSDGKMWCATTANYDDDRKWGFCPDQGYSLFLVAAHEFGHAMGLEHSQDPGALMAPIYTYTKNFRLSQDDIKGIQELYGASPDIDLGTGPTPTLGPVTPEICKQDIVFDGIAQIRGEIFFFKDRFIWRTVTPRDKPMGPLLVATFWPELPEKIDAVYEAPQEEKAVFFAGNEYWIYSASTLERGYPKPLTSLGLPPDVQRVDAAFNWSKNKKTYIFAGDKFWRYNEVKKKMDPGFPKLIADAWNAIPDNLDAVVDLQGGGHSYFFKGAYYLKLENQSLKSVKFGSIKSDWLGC

[12] = Metabolic stability in human microsomes assessed as unmetabolized compound after 60 mins; assay type: ADME, Microsome; details: read-out: Stability
[13] = biological target: Matrix metalloproteinase-14 (Homo sapiens, UniProt P50281); test: Inhibition of human recombinant MMP14 using MCA-Pro-Leu-Gly-Leu-Dpa-Ala-Arg-NH2.AcOH as substrate preincubated for 10 mins measured by fluorescence analysis; how it was run: as §1
[14] = Drug uptake in Sprague-Dawley rat synovial lavage at 0.5 mg/joint measured after 21 days; assay type: ADME; details: read-out: Drug uptake
[15] = system: Plasma; test: Drug uptake in Sprague-Dawley rat plasma at 0.5 mg/joint measured after 8 weeks; assay type: ADME, cell-free; details: other, 1344 h, BLD = below limit of detection
[16] = biological target: Collagenase 3 (Homo sapiens, UniProt P45452); test: Inhibition of human recombinant MMP13 using MCA-Pro-Cha-Gly-Nva-His-Ala-Dpa-NH2 as substrate preincubated for 10 mins measured by fluorescence analysis
How it was run: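 Catalytic domain of recombinant human MMP-13 was assayed with fluorogenic substrate in 50 mM Tris-HCl pH 7.5, 150 mM NaCl, 5 mM CaCl₂, 0.05% Brij-35. Enzyme was 1–10 nM and substrate 4–10 μM. It was preincubated 10 min with varying inhibitor concentrations, and IC50 came from at least duplicate runs.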

[17] = biological target: Neutrophil collagenase (Homo sapiens, UniProt P22894); test: Inhibition of human recombinant MMP8 using MCA-Pro-Leu-Gly-Leu-Dpa-Ala-Arg-NH2.AcOH as substrate preincubated for 10 mins measured by fluorescence analysis; how it was run: as §1
Neutrophil collagenase, sequence (P22894 whole entry): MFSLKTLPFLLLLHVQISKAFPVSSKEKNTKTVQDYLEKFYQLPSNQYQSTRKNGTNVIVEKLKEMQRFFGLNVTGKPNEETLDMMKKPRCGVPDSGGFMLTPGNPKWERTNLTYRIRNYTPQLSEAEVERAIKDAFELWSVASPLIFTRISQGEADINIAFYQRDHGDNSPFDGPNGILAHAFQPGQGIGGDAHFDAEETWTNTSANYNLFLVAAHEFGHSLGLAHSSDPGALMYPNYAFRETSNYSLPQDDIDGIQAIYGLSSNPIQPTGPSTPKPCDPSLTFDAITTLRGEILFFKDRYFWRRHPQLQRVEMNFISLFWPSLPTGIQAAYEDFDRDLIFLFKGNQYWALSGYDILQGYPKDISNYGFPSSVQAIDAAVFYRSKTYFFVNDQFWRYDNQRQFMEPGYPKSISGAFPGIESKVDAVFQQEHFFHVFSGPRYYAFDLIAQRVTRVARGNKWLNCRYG

Cc1c(C(=O)O)ccc2c1CC[C@@H]2NC(=O)c1cc(C(=O)NCc2ccc3c(c2)NC(=O)CO3)nc2ccnn12
IC50 [1]: > 20 µM
inhibition (INH) [2]: 100%
concentration at 504 h [3]: 4090 nM
remaining at 1 h [4]: 95%
IC50 [5]: > 20 µM
Activity [6]: Non-toxic
Cp [7]: BLD
IC50 [8]: > 20 µM
IC50 [9]: 2.4 µM
Activity [10]: Non-toxic
IC50 [11]: > 20 µM
remaining at 1 h [12]: 96%
IC50 [13]: > 20 µM
concentration at 504 h [14]: 300 nM
Cp [15]: BLD
IC50 [16]: 0.03 nM
IC50 [17]: 3.2 µM
